RAM inhibit = blocks the yeast RAM network; 190,000 compounds, 1.8% hits; S. cerevisiae dse1pr::URA3 reporter, 5-FOA growth OD615, 2 d; analog-sensitive cbk1-as2 kinase mutant strain; AID 868; inhibition, % at 50 µM;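 active means inhibition above a set limit, 3 SD over mean compound inhibition, cut at about 8.4% in these data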;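 further: 0% = DMSO-only wells with no growth and 100% = 10 µM 1-NA-PP1 full growth; inhibition rescues growth on 5-FOA so higher OD means more RAM inhibition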
Insulin prom inh = TRM-6 insulin promoter activity inhibition; TRM-6 cells, insulin promoter-eGFP reporter, imaging; reporter expression induced with tamoxifen; 130,000 compounds, 0.9% hits; inhibition, % at 2 µM;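 active means inhibition above the mean plus 3 SD, with well images judged a real hit on visual review, cut at about 60% in these data, passing the limit was not always enough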
BB579 growth dn = reduces growth of yeast BB579 in restrictive medium; 140,000 compounds, 0.51% hits; inhibition, % at 10 µM; AID 804; S. cerevisiae BB579 growth, OD615, 48 h;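 active means inhibition above a set limit, 3 SD over the mean compound inhibition, cut at about 44% in these data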
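controls = amphotericin B 10 µg/mL, positive | assay system = DeaD yeast strain BB579 | schedule = 48 h compound exposure at 30 °C after 4 h preincubation | detection = OD615 turbidity measurement | medium = restrictive CSMM-D medium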
Yeast lifespan up = extends the lifespan of yeast; S. cerevisiae growth with nicotinamide, OD615; deaD strain in restrictive glucose medium; inhibition of the nicotinamide effect, % at 10 µM; AID 775; 130,000 compounds, 0.68% hits;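 active means inhibition above a set limit, placed 3 SD over the median of all compounds, cut at about 26% in these data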;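 further: 0% = nicotinamide-treated wells and 100% = cells grown without nicotinamide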
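Assay system: engineered S. cerevisiae DeaD replicative-lifespan strain, galactose-grown log-phase cells; medium: restrictive CSMM-D dextrose medium; also added: nicotinamide, 1.5 mM, co-present with compound; schedule: 48 h compound exposure at 30 °C, humidified; detection: absorbance at 615 nm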
Measles CPE = protection of cells from measles virus | 140,000 compounds, 1.5% hits | Measles virus-infected cells, CPE protection, absorbance | protection (pct of control), % at 4 µM; in the data active means protection mostly above about 24%, no sharp cut-off; inactive means mostly below about 26%
Mdm2 ligase inh = Mdm2 E3 ligase (human) inhibition; 210,000 compounds, 0.11% hits; signal enhancement, % at 5 µM; cell-based MDM2 ubiquitination luciferase reporter, 2 h; 0 = plate control, 100 = twice control, blank-subtracted;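 active means signal enhancement of 30% or more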;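 further: luminescence tracks abundance of the self-degrading MDM2-luciferase fusion protein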
Target sequence (Q00987 whole entry, looked up, the tested form may be a part): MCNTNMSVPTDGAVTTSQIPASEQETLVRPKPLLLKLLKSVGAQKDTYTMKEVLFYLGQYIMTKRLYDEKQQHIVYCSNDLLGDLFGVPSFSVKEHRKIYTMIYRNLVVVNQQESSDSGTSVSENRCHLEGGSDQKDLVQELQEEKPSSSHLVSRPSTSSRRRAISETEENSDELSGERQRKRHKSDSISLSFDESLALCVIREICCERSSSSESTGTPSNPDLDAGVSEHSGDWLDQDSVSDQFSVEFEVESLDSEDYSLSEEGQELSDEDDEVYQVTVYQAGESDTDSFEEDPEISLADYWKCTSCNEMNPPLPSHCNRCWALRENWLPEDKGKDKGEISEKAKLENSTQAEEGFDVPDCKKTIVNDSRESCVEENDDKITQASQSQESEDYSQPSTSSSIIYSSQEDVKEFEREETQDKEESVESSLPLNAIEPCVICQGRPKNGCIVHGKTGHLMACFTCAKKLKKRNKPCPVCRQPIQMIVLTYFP
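Assay system: stable mammalian line carrying autodegrading MDM2–luciferase fusion reporter; amount: 2000 cells seeded into each well; buffer or medium: DMEM; benchmarks: plate control and blank wells; signal: luciferase luminescence; timing: 2 h compound exposure at 37 °C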
The depositor's hits bear a star; nt = no result shown. This is a sample that favours compounds with a hit; in the whole collection about 4% have one here.

SMILES	RAM inhibit	Insulin prom inh	BB579 growth dn	Yeast lifespan up	Measles CPE	Mdm2 ligase inh
CC(C)Cc1nc(N2CCN(C(=O)c3ccco3)CC2)c(C#N)c2c1CCC2	9.2*	8.3	-24.9	-18.7	8.5	0.2
CCOC(=O)c1sc(-c2ccccc2)cc1NC(=O)CSc1nnnn1C	8.4*	nt	-6.8	-7.0	31.9	-15.4
CC(=O)c1cccc(NC(=O)Nc2ccc3c(c2)N(C)C(=O)CS3)c1	8.5*	-33.3	-54.1	-17.7	20.6	-9.2
COc1ccc(/C=C/C(=O)NCCSCc2ccco2)cc1OC	nt	nt	nt	nt	nt	-11.8
COc1ccc(-c2cc(=O)n(-c3nc4ccccc4[nH]3)[nH]2)cc1	0.9	60.0	95.7*	-24.5	5.3	-2.9
CCCCOC(=O)CCNc1n[nH]c(=O)[nH]c1=O	2.7	33.3	-44.9	-4.5	55.7*	-23.8
Nn1c(SC/C=C/c2ccccc2)nnc1-c1cccnc1	0.3	-12.5	-47.2	-10.5	25.7*	-6.2
Cc1ccc(OCCCCn2ccnc2)c(Cl)c1	0.1	72.7*	-28.1	-0.7	1.6	5.5
O=C(O)c1cn[nH]c1-c1cccc([N+](=O)[O-])c1	1.0	nt	nt	nt	nt	-11.2
Cc1cc(C(=O)OCC(=O)Nc2cc(S(=O)(=O)N(C)C)ccc2C)c(C)o1	0.1	nt	nt	nt	nt	nt
O=C(NCCOC12CC3CC(CC(C3)C1)C2)c1cccc(Br)c1	3.2	20.8	-22.2	1.9	18.1	-4.4
O=C1c2ccccc2C(=O)c2c1cccc2N1CCOCC1	0.8	nt	56.9*	-20.4	28.8	-17.2
O=C(CCN1CCc2ccccc2C(c2ccccc2)C1)c1ccc2c(c1)OCCO2 (stereo not given)	-2.2	31.0	3.6	0.9	40.9*	-14.4
Cc1ccc(CSc2nnc([C@@H]3CCCN3C(=O)OC(C)(C)C)o2)cc1	nt	nt	nt	nt	nt	-13.3
COC(=O)c1ccc(Cn2cnc3c(sc4nc(N5CCOCC5)c5c(c43)CCCC5)c2=O)o1	6.1	-25.0	-39.2	-8.7	30.1	5.1
CC(C)(C)c1ccc(C(=O)Nc2cccc([N+](=O)[O-])c2)cc1	2.1	72.4*	-52.9	-3.6	6.7	5.4
CCCc1[nH]nc2c1C(c1cc(OC)ccc1F)C(C#N)=C(N)O2 (stereo not given)	0.7	-5.6	-21.4	21.9	14.9	-18.6
O=C(CCCOc1ccccc1)NC(=S)Nc1ccccc1	2.1	nt	nt	nt	nt	-7.8
N#Cc1ccccc1Sc1ccccc1C(=O)OCc1nnc(-c2ccccc2)o1	10.5*	36.4	-56.6	-15.0	4.0	-19.9
CCOc1ccc2nc(SC3CC(=O)N(c4cccc(OC)c4)C3=O)sc2c1 (stereo not given)	3.2	7.4	-22.7	-1.6	7.1	0.9
COC(=O)c1ccc(C(=O)OC)c(NC(=S)N2CCCC(C)C2)c1 (stereo not given)	-0.3	17.2	-43.0	-1.5	6.6	20.7
CCO[C@@H]1OC(C(=O)NCc2ccccc2)=C[C@H](c2csc3ccccc23)[C@H]1CCCO	8.2	nt	nt	nt	nt	nt
O=[N+]([O-])c1ccc(N2CCOCC2)cc1NC(c1ccccc1)c1ccccc1	0.2	10.8	-3.0	7.8	45.2*	-10.7
CCC(=O)Nc1ccc(S(=O)(=O)Nc2cccc(C)c2)cc1OC	0.7	-2.9	-9.4	-6.6	6.2	-14.3
CCc1nnc(NS(=O)(=O)c2ccc(NC(=O)/C=C/c3ccccc3Cl)cc2)s1	8.8*	nt	nt	nt	nt	2.6
SMILES	RAM inhibit	Insulin prom inh	BB579 growth dn	Yeast lifespan up	Measles CPE	Mdm2 ligase inh
CSc1ccc(/C=C(/Sc2nnc(-c3ccccc3)o2)C(=O)O)cc1	3.5	80.0*	nt	nt	nt	15.7
COc1ccc(N(C)C(=S)Oc2ccc(C(=O)Nc3ccccc3)cc2)cc1	2.8	50.0	-59.6	-8.5	5.8	-3.1
Cc1cccc(C(=O)c2cnc3ccccc3c2-c2ccccc2)c1	9.9*	-13.0	-10.8	18.2	16.6	-16.7
C/C(CC(=O)Nc1cc(C)cc(C)c1)=N\NC(=O)c1ccccn1	-1.2	42.9	-9.7	-5.2	68.8*	-3.0
N#Cc1ccccc1NC(=O)CSc1nnc(-c2ccccc2O)n1-c1ccccc1	10.2*	35.0	-36.0	-4.9	16.8*	-4.7
Cc1ccc2nc(NC(=O)CNS(=O)(=O)c3ccc(Br)s3)sc2c1	3.2	nt	-24.0	-5.0	16.5	-11.5
Cc1nn(C)c(C)c1CN(C)S(=O)(=O)c1ccc(F)cc1	-1.0	11.6	5.3	nt	4.5	-0.8
Cc1cccc(NC(=S)NCCC(c2ccccc2)c2ccccc2)c1	6.6	-48.6	31.7	2.3	14.8	-7.8
COc1ccccc1CN1C(=O)[C@@H]2C(CCC(N)=O)NC3(C(=O)Nc4c3ccc(Cl)c4C)[C@@H]2C1=O (stereo not given in full)	1.4	71.4*	-6.7	-6.3	28.2	-9.6
C=CCn1c(SCC(N)=O)nnc1-c1cnccn1	nt	nt	nt	nt	nt	-1.1
CCOC(=O)/C(C)=N/Nc1nc(-c2ccc(NC(C)=O)cc2)cs1	nt	nt	nt	nt	nt	-6.4
Oc1cccc2ccc(/C=C/c3cccs3)nc12	-0.4	43.5	58.6*	-18.1	10.6	-6.3
CCn1c(Cc2ccccc2)nnc1SCC(=O)Nc1nc2ccccc2s1	8.3	-188.2	-67.5	4.7	29.6	5.3
O=C(Nc1cccc(C(F)(F)F)c1)c1cc(-c2cccs2)on1	6.3	nt	-32.3	-16.7	66.7*	1.2
COc1ccc(NC(=O)c2ccc(COCC(F)(F)C(F)F)cc2)cc1OC	6.5	nt	-3.6	-1.8	12.7	-10.3
COc1ccccc1-n1c(=O)[nH]c2c(C(N)=O)nc(CC(C)C)nc21	2.5	nt	-45.7	-3.2	-0.2	-13.8
O=C(Cn1cnc2ccc(Cl)cc2c1=O)c1cccs1	2.1	6.0	13.9	-0.1	52.2*	-0.7
Cc1nnc(SC(C)C(=O)Nc2ccc3c(c2)OCCO3)s1 (stereo not given)	1.8	nt	-52.8	-7.5	14.7	-15.2
CCOc1ccc2nc(NC(=O)CSc3nc4c(c(=O)n(C)c(=O)n4C)n3C(C)C)sc2c1	-0.4	33.3	-21.3	-13.4	2.3	-5.2
COc1ccc(/C=C2\SC(=O)N(CCn3cnnn3)C2=O)cc1	2.4	nt	nt	nt	nt	-4.1
N/C(Cc1ccc(Cl)cc1)=N\OC(=O)c1ccc2ccccc2c1	2.4	-7.9	-4.7	-3.9	2.3	-13.8
Cc1ccc(C)c(Cn2c(C(=O)OC(C)C)cc3c2ccn3C)c1	7.4	-28.6	-49.2	1.6	8.4	1.1
CCCCn1c(SCc2nc3ccccc3s2)nc2cc(S(N)(=O)=O)ccc21	2.5	45.8	-11.0	-2.7	39.8*	-17.5
O=C(N=Nc1c(O)n(Cc2ccccc2)c2ccccc12)c1ccc(O)cc1	3.7	21.4	-41.6	-2.1	3.5	-2.7
O=C(NCc1ccc2c(c1)OCO2)c1ccc(NS(=O)(=O)c2ccc3c(c2)OCCO3)cc1	8.5*	27.5	-24.1	-5.1	3.5	-10.7
COc1ccc(CNC(=O)c2csc(Cc3ccc(Cl)cc3)n2)cc1	0.8	50.0	-70.5	-1.6	6.3	-19.2
O=C(NCCN1CCOCC1)c1cc(Cl)ccc1[N+](=O)[O-]	1.5	nt	-37.6	0.4	32.4*	-17.2
Cc1ccccc1CS(=O)(=O)CCC(=O)NCc1ccccn1	2.8	0.0	9.4	-0.5	5.9	-2.3

Screens: PubChem BioAssay, several laboratories
